Assay results taken from ChEMBL document CHEMBL3400077 (Bioorg Med Chem Lett, 2015).
The source made the active and inactive calls. The calls are words filed in the database; no cut-off is given here.

How the values were obtained:
[1] = biological target: T1, Fatty-acid amide hydrolase 1 (Homo sapiens) (UniProt O00519); assay: Inhibition of human FAAH using [ethanolamine 1-3H] substrate assessed as radioactivity at 10 uM by liquid scintillation counting analysis
T1 sequence (whole entry): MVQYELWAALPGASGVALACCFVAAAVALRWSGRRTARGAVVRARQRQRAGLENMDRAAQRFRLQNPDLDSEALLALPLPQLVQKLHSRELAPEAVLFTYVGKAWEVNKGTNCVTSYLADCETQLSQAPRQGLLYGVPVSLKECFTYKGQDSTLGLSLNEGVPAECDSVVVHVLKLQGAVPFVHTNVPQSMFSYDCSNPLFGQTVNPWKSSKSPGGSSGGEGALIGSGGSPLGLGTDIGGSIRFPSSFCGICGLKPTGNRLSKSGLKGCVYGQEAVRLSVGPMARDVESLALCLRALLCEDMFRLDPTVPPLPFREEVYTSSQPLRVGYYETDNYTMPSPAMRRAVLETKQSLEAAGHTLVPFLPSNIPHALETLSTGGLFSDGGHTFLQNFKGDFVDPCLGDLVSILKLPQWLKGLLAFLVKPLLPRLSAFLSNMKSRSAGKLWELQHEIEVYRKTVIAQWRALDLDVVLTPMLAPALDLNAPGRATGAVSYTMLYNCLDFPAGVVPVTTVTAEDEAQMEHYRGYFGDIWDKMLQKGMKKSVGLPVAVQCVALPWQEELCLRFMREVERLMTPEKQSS
How it was run: (§1)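 Human recombinant enzyme screened at a single test concentration; percent inhibition is the mean of two independent experiments, each run in duplicate.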

[2] = biological target: T2, Monoglyceride lipase (Homo sapiens) (UniProt Q99685); assay: Inhibition of human recombinant MAGL using 2-arachidonoylglycerol substrate assessed as arachidonic acid at 10 uM by HPLC analysis; how it was run: as §1
T2 sequence (whole entry): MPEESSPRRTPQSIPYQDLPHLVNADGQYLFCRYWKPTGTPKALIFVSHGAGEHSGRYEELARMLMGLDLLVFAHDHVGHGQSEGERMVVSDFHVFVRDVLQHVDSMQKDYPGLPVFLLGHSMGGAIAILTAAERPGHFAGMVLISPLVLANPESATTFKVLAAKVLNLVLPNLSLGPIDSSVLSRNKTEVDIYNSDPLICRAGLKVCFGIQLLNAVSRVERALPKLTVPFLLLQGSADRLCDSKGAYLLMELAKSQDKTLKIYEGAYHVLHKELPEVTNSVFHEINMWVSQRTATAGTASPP

Monoglyceride lipase [3] = biological target: T3, Monoglyceride lipase (Homo sapiens, UniProt Q99685); assay: Inhibition of human recombinant MAGL using 2-arachidonoylglycerol substrate assessed as arachidonic acid by HPLC analysis
T3 sequence (Q99685 whole entry): T2 sequence (whole entry)

[4] = biological target: T4, Monoacylglycerol lipase ABHD6 (Homo sapiens, UniProt Q9BV23); assay: Inhibition of human ABHD6 containing pCMV6-AC-hABHD6 transfected into HEK293 cells; format: cell-based
T4 sequence (Q9BV23 whole entry): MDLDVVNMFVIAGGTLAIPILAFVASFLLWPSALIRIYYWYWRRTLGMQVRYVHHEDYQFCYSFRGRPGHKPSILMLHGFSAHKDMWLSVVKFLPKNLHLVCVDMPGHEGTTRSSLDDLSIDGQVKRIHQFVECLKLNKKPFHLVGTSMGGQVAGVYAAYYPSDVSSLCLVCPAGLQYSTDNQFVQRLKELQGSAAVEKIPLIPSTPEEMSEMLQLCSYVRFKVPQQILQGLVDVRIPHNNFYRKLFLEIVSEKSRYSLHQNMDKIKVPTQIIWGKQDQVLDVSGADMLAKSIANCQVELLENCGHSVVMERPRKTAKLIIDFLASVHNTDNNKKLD

[5] = biological target: Cannabinoid receptor 1 (Rattus norvegicus) (UniProt P20272); assay: Antagonist activity at rat cerebellar membrane cannabinoid CB1 receptor assessed as HU210-evoked [35S]GTPgammaS binding response relative to control; format: functional; design: scale not given: the % may be the effect or the level left
How it was run: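 [35S]GTPγS binding in rat cerebellar membranes, test compound co-incubated with HU210 agonist. Expressed as % of the HU210-evoked response, mean (range), n = 2.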

Histamine H1 receptor = Histamine H1 receptor (Cavia porcellus, UniProt P31389); assay: Antagonist activity at histamine H1 receptor in guinea pig jejunum assessed as reduction in histamine-induced contractions; conditions: read-out: pA2 (converted)
[6] = biological target: Cannabinoid receptor 1 (Rattus norvegicus) (UniProt P20272); assay: Agonist activity at rat cerebellar membrane cannabinoid CB1 receptor assessed as [35S]GTPgammaS binding relative to control; format: functional
How it was run: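 [35S]GTPγS binding in rat cerebellar membranes, test compound alone at a single concentration. Read-out is % of basal binding, mean (range), n = 2.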

[7] = biological target: T5, Lysophosphatidylserine lipase ABHD12 (Homo sapiens) (UniProt Q8N2K0); assay: Inhibition of human ABHD12 containing pCMV6-XL4-hABHD12 transfected into HEK293 cells at 10 uM; format: cell-based
T5 sequence (whole entry): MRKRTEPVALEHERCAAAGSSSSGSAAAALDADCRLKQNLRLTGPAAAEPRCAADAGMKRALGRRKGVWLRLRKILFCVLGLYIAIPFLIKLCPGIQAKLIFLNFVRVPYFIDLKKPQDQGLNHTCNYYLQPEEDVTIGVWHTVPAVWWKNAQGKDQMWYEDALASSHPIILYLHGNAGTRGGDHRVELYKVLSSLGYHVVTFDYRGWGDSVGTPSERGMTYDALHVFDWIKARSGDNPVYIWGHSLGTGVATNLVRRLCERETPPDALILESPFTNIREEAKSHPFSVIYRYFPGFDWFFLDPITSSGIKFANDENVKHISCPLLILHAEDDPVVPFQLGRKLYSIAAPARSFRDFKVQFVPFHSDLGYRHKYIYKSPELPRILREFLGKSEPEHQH

Monoglyceride lipase [8] = biological target: T3, Monoglyceride lipase; assay: Reversible inhibition of human recombinant MAGL using 2-arachidonoylglycerol substrate assessed as arachidonic acid after 30 mins by HPLC analysis
Monoglyceride lipase [9] = biological target: T3, Monoglyceride lipase; assay: Reversible inhibition of human recombinant MAGL using 2-arachidonoylglycerol substrate assessed as arachidonic acid after 10 mins by HPLC analysis
[10] = biological target: T6, Fatty-acid amide hydrolase 1 (Homo sapiens, UniProt O00519); assay: Inhibition of human FAAH using [ethanolamine 1-3H] substrate assessed as radioactivity by liquid scintillation counting analysis
T6 sequence (O00519 whole entry): T1 sequence (whole entry)

[11] = biological target: Cannabinoid receptor 2 (Homo sapiens) (UniProt P34972); assay: Agonist activity at human cannabinoid CB2 receptor introduced into CHO cells assessed as [35S]GTPgammaS binding relative to control; format: functional, cell-based
How it was run: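 [35S]GTPγS binding in membranes from CHO cells expressing hCB2R, test compound alone. Read-out is % of basal binding, mean (range), n = 2.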

Monoglyceride lipase [12] = biological target: T3, Monoglyceride lipase; assay: Reversible inhibition of human recombinant MAGL using 2-arachidonoylglycerol substrate assessed as arachidonic acid after 60 mins by HPLC analysis
Monoglyceride lipase [13] = biological target: T3, Monoglyceride lipase; assay: Reversible inhibition of human recombinant MAGL using 2-arachidonoylglycerol substrate assessed as arachidonic acid after 90 mins by HPLC analysis

Sequence of Cannabinoid receptor 1 (Rattus norvegicus) (P20272 whole entry): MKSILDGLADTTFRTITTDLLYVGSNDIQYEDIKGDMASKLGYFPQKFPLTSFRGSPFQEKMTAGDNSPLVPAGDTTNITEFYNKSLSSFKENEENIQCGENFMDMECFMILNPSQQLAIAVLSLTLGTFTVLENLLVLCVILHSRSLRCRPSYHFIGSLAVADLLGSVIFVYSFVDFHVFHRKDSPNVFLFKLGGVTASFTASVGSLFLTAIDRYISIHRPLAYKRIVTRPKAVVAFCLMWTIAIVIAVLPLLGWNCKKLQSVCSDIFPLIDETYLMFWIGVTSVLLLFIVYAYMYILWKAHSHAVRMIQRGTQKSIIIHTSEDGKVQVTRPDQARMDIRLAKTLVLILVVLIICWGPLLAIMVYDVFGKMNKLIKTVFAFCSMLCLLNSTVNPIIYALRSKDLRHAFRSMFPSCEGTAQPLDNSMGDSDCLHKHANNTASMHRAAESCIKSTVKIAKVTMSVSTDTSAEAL
Sequence of Histamine H1 receptor (P31389 whole entry): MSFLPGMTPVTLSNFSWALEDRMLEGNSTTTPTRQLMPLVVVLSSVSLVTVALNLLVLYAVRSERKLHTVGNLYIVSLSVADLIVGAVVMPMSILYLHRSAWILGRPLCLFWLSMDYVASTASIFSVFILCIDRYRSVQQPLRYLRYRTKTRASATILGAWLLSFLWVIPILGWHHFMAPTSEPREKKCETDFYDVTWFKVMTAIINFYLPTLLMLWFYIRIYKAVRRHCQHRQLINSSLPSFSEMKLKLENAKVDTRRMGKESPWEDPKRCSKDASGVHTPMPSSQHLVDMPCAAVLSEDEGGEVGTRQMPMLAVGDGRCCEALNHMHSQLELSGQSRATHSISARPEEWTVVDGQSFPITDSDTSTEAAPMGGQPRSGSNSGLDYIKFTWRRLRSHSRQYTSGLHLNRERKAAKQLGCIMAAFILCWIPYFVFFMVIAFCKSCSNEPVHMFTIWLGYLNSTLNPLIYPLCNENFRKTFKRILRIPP
Sequence of Cannabinoid receptor 2 (Homo sapiens) (P34972 whole entry): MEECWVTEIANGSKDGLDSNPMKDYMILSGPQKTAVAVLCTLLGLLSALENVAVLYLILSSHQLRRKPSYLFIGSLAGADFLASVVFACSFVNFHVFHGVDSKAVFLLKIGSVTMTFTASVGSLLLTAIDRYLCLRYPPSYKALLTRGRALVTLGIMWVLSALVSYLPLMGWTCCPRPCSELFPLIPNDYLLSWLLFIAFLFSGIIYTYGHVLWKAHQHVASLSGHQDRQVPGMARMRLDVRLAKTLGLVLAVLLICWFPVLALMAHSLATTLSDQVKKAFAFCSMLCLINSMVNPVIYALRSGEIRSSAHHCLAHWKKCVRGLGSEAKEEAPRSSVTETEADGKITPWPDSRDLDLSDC

SMILES	inhibition [1]	inhibition [2]	IC50 (Monoglyceride lipase [3]) [nM]	further results
O=C(NC1CCCCC1)N1CCC(=C2c3ccc(Cl)cc3CCc3cccnc32)CC1	9%	inactive		
O=C(ON1C(=O)CCC1=O)N1CCC(=C2c3ccc(Cl)cc3CCc3cccnc32)CC1	12%		2570	
O=C(Oc1ccc([N+](=O)[O-])cc1)N1CCC(=C2c3ccc(Cl)cc3CCc3cccnc32)CC1	6%	27%		
CCOC(=O)N1CCC(=C2c3ccc(Cl)cc3CCc3cccnc32)CC1	11%	inactive		
O=[N+]([O-])c1ccc(SC(=S)N2CCC(=C3c4ccc(Cl)cc4CCc4cccnc43)CC2)c([N+](=O)[O-])c1	12%	14%		
O=C(N1CCC(=C2c3ccc(Cl)cc3CCc3cccnc32)CC1)n1nnc2ncccc21	30%		98	
CN(C(=O)N1CCC(=C2c3ccc(Cl)cc3CCc3cccnc32)CC1)C1CCCCC1	inactive	inactive		
O=C(N1CCC(=C2c3ccc(Cl)cc3CCc3cccnc32)CC1)n1nnc2ccccc21	22%		208	
O=C(OC(C(F)(F)F)C(F)(F)F)N1CCC(=C2c3ccc(Cl)cc3CCc3cccnc32)CC1	15%		645	
O=C(Oc1ccc([N+](=O)[O-])cc1[N+](=O)[O-])N1CCC(=C2c3ccc(Cl)cc3CCc3cccnc32)CC1	14%	inactive		
O=C(N1CCC(=C2c3ccc(Cl)cc3CCc3cccnc32)CC1)n1cncn1			46	IC50 [4]: 1780 nM; Activity [5]: 80%; Kb (Histamine H1 receptor): 155 nM; Activity [6]: 90%; inhibition [7]: inactive; IC50 (Monoglyceride lipase [8]): 224 nM; IC50 (Monoglyceride lipase [9]): 209 nM; IC50 [10]: 7240 nM; Activity [11]: 101%; IC50 (Monoglyceride lipase [12]): 257 nM; IC50 (Monoglyceride lipase [13]): 309 nM
O=C(N1CCC(C(c2ccc3c(c2)OCO3)c2ccc3c(c2)OCO3)CC1)n1cncn1			0.36	
O=C(N1CCC(=C2c3ccc(Cl)cc3CCc3cccnc32)CC1)n1ccnc1	7%	inactive		
O=C(N1CCC(=C2c3ccccc3C=Cc3ccccc32)CC1)n1cncn1			47	IC50 [4]: 750 nM; Kb (Histamine H1 receptor): 316 nM; inhibition [7]: inactive; IC50 [10]: 6910 nM
CN(C(=O)N1CCC(=C2c3ccc(Cl)cc3CCc3cccnc32)CC1)c1ccccc1	11%	inactive		
